Source: article PMC13170702 (Nuclear medicine and biology, 2025)

Experiment: organ radiation dose estimates, OLINDA 1.1, ICRP-60
Type: in vivo, human
Summary of the method: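 Whole-body PET-MR ran as nine scans to 214 min. Organ VOIs were drawn in AMIDE, giving decay-corrected %IA per VOI; remainder = whole body minus measured organs. TIACs came from the exponential model (EXM) in OLINDA 1.1. Per-participant organ doses used 70 kg adult male or 55 kg female models in OLINDA 1.1. Effective dose (mSv) = organ absorbed doses × ICRP-60 tissue weighting factors.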

Q: What does the source list for `COC(=O)[C@@H](N)CC(=O)Nc1ccc2c(c1)Cc1cc([18F])ccc1-2` [[^18F]RP-115, methyl N^4-(7-[^18F]fluoro-9H-fluoren-2-yl)asparaginate]?
A: Estimated dose, Upper, lower intestine wall (Female n=4, mean±SD): 0.0160±0.0012 mGy/MBq; Estimated dose, Urinary bladder wall (Female n=4, mean±SD): 0.0588±0.0438 mGy/MBq; Estimated dose, Uterus (Female n=4, mean±SD): 0.0569±0.0512 mGy/MBq; Effective dose (whole body) (M1 (326 MBq)): 6.74 mSv; Estimated absorbed dose, Adrenals (M1 (326 MBq)): 6.51 mGy; Estimated absorbed dose, Brain (M1 (326 MBq)): 5.63 mGy; Estimated absorbed dose, Breasts (M1 (326 MBq)): 2.73 mGy; Estimated absorbed dose, Gallbladder wall (M1 (326 MBq)): 9.08 mGy; Estimated absorbed dose, Heart wall (M1 (326 MBq)): 8.79 mGy; Estimated absorbed dose, Kidneys (M1 (326 MBq)): 72.0 mGy; Estimated absorbed dose, Liver (M1 (326 MBq)): 16.0 mGy; Estimated absorbed dose, Lower large intestine wall (M1 (326 MBq)): 3.45 mGy; Estimated absorbed dose, Lungs (M1 (326 MBq)): 19.7 mGy; Estimated absorbed dose, Muscle (M1 (326 MBq)): 3.00 mGy; Estimated absorbed dose, Osteogenic cells (M1 (326 MBq)): 4.07 mGy; Estimated absorbed dose, Pancreas (M1 (326 MBq)): 6.41 mGy; Estimated absorbed dose, Red marrow (M1 (326 MBq)): 3.42 mGy; Estimated absorbed dose, Remainder (M1 (326 MBq)): 4.10 mGy; Estimated absorbed dose, Skin (M1 (326 MBq)): 2.10 mGy; Estimated absorbed dose, Small intestine (M1 (326 MBq)): 13.8 mGy; Estimated absorbed dose, Spleen (M1 (326 MBq)): 21.3 mGy; Estimated absorbed dose, Stomach wall (M1 (326 MBq)): 4.33 mGy; Estimated absorbed dose, Testes (M1 (326 MBq)): 2.12 mGy; Estimated absorbed dose, Thymus (M1 (326 MBq)): 16.7 mGy; Estimated absorbed dose, Thyroid (M1 (326 MBq)): 3.39 mGy; Estimated absorbed dose, Upper, lower intestine wall (M1 (326 MBq)): 5.37 mGy; Estimated absorbed dose, Urinary bladder wall (M1 (326 MBq)): 3.65 mGy; Effective dose (whole body) (M2 (289 MBq)): 5.48 mSv; Estimated absorbed dose, Adrenals (M2 (289 MBq)): 4.94 mGy; Estimated absorbed dose, Brain (M2 (289 MBq)): 3.03 mGy; Estimated absorbed dose, Breasts (M2 (289 MBq)): 2.26 mGy; Estimated absorbed dose, Gallbladder wall (M2 (289 MBq)): 6.41 mGy; Estimated absorbed dose, Heart wall (M2 (289 MBq)): 6.46 mGy; Estimated absorbed dose, Kidneys (M2 (289 MBq)): 37.8 mGy; Estimated absorbed dose, Liver (M2 (289 MBq)): 16.6 mGy; Estimated absorbed dose, Lower large intestine wall (M2 (289 MBq)): 2.97 mGy; Estimated absorbed dose, Lungs (M2 (289 MBq)): 11.0 mGy; Estimated absorbed dose, Muscle (M2 (289 MBq)): 2.55 mGy; Estimated absorbed dose, Osteogenic cells (M2 (289 MBq)): 3.58 mGy; Estimated absorbed dose, Pancreas (M2 (289 MBq)): 4.30 mGy; Estimated absorbed dose, Red marrow (M2 (289 MBq)): 2.76 mGy; Estimated absorbed dose, Remainder (M2 (289 MBq)): 3.32 mGy; Estimated absorbed dose, Skin (M2 (289 MBq)): 1.85 mGy; Estimated absorbed dose, Small intestine (M2 (289 MBq)): 9.32 mGy; Estimated absorbed dose, Spleen (M2 (289 MBq)): 7.24 mGy; Estimated absorbed dose, Stomach wall (M2 (289 MBq)): 3.41 mGy; Estimated absorbed dose, Testes (M2 (289 MBq)): 2.02 mGy; Estimated absorbed dose, Thymus (M2 (289 MBq)): 4.68 mGy; Estimated absorbed dose, Thyroid (M2 (289 MBq)): 2.23 mGy; Estimated absorbed dose, Upper, lower intestine wall (M2 (289 MBq)): 4.24 mGy; Estimated absorbed dose, Urinary bladder wall (M2 (289 MBq)): 4.70 mGy; Effective dose (whole body) (M3 (70.3 MBq)): 1.52 mSv; Estimated absorbed dose, Adrenals (M3 (70.3 MBq)): 1.21 mGy; Estimated absorbed dose, Brain (M3 (70.3 MBq)): 0.820 mGy; Estimated absorbed dose, Breasts (M3 (70.3 MBq)): 0.560 mGy; Estimated absorbed dose, Gallbladder wall (M3 (70.3 MBq)): 1.35 mGy; Estimated absorbed dose, Heart wall (M3 (70.3 MBq)): 1.79 mGy; Estimated absorbed dose, Kidneys (M3 (70.3 MBq)): 12.7 mGy; Estimated absorbed dose, Liver (M3 (70.3 MBq)): 2.61 mGy; Estimated absorbed dose, Lower large intestine wall (M3 (70.3 MBq)): 0.670 mGy; Estimated absorbed dose, Lungs (M3 (70.3 MBq)): 3.91 mGy; Estimated absorbed dose, Muscle (M3 (70.3 MBq)): 0.605 mGy; Estimated absorbed dose, Osteogenic cells (M3 (70.3 MBq)): 0.837 mGy; Estimated absorbed dose, Pancreas (M3 (70.3 MBq)): 1.33 mGy; Estimated absorbed dose, Red marrow (M3 (70.3 MBq)): 0.662 mGy; Estimated absorbed dose, Remainder (M3 (70.3 MBq)): 0.780 mGy; Estimated absorbed dose, Skin (M3 (70.3 MBq)): 0.434 mGy; Estimated absorbed dose, Small intestine (M3 (70.3 MBq)): 1.61 mGy; Estimated absorbed dose, Spleen (M3 (70.3 MBq)): 2.28 mGy; Estimated absorbed dose, Stomach wall (M3 (70.3 MBq)): 0.815 mGy; Estimated absorbed dose, Testes (M3 (70.3 MBq)): 0.479 mGy; Estimated absorbed dose, Thymus (M3 (70.3 MBq)): 1.64 mGy; Estimated absorbed dose, Thyroid (M3 (70.3 MBq)): 0.643 mGy; Estimated absorbed dose, Upper, lower intestine wall (M3 (70.3 MBq)): 0.879 mGy; Estimated absorbed dose, Urinary bladder wall (M3 (70.3 MBq)): 1.96 mGy; Effective dose (whole body) (M4 (153 MBq)): 2.89 mSv; Estimated absorbed dose, Adrenals (M4 (153 MBq)): 3.04 mGy; Estimated absorbed dose, Brain (M4 (153 MBq)): 2.44 mGy; Estimated absorbed dose, Breasts (M4 (153 MBq)): 1.31 mGy; Estimated absorbed dose, Gallbladder wall (M4 (153 MBq)): 3.80 mGy; Estimated absorbed dose, Heart wall (M4 (153 MBq)): 1.79 mGy; Estimated absorbed dose, Liver (M4 (153 MBq)): 2.12 mGy; Estimated absorbed dose, Lower large intestine wall (M4 (153 MBq)): 2.51 mGy; Estimated absorbed dose, Lungs (M4 (153 MBq)): 4.01 mGy; Estimated absorbed dose, Muscle (M4 (153 MBq)): 35.0 mGy; Estimated absorbed dose, Osteogenic cells (M4 (153 MBq)): 5.85 mGy; Estimated absorbed dose, Pancreas (M4 (153 MBq)): 1.52 mGy; Estimated absorbed dose, Red marrow (M4 (153 MBq)): 2.02 mGy; Estimated absorbed dose, Remainder (M4 (153 MBq)): 1.96 mGy; Estimated absorbed dose, Skin (M4 (153 MBq)): 4.45 mGy; Estimated absorbed dose, Small intestine (M4 (153 MBq)): 1.69 mGy; Estimated absorbed dose, Spleen (M4 (153 MBq)): 2.12 mGy; Estimated absorbed dose, Stomach wall (M4 (153 MBq)): 1.10 mGy; Estimated absorbed dose, Testes (M4 (153 MBq)): 7.89 mGy; Estimated absorbed dose, Thymus (M4 (153 MBq)): 1.19 mGy; Estimated absorbed dose, Thyroid (M4 (153 MBq)): 7.36 mGy; Estimated absorbed dose, Upper, lower intestine wall (M4 (153 MBq)): 2.17 mGy; Estimated absorbed dose, Urinary bladder wall (M4 (153 MBq)): 2.81 mGy; Effective dose (whole body) (Male n=4, mean±SD): 0.0196±0.0019 mSv/MBq; Estimated dose, Adrenals (Male n=4, mean±SD): 0.0181±0.00135 mGy/MBq; Estimated dose, Brain (Male n=4, mean±SD): 0.0135±0.00305 mGy/MBq; Estimated dose, Breasts (Male n=4, mean±SD): 0.00801±0.000253 mGy/MBq; Estimated dose, Gallbladder wall (Male n=4, mean±SD): 0.0230±0.00361 mGy/MBq; Estimated dose, Heart wall (Male n=4, mean±SD): 0.0214±0.00739 mGy/MBq; Estimated dose, Kidneys (Male n=4, mean±SD): 0.142±0.0804 mGy/MBq; Estimated dose, Liver (Male n=4, mean±SD): 0.0392±0.0195 mGy/MBq; Estimated dose, Lower, large intestine wall (Male n=4, mean±SD): 0.0114±0.00246 mGy/MBq; Estimated dose, Lungs (Male n=4, mean±SD): 0.0446±0.0167 mGy/MBq; Estimated dose, Muscle (Male n=4, mean±SD): 0.0589±0.100 mGy/MBq; Estimated dose, Osteogenic cells (Male n=4, mean±SD): 0.0180±0.0114 mGy/MBq; Estimated dose, Pancreas (Male n=4, mean±SD): 0.0156±0.00485 mGy/MBq; Estimated dose, Red marrow (Male n=4, mean±SD): 0.0104±0.00124 mGy/MBq; Estimated dose, Remainder (Male n=4, mean±SD): 0.0117±0.000634 mGy/MBq; Estimated dose, Skin (Male n=4, mean±SD): 0.0114±0.0101 mGy/MBq; Estimated dose, Small intestine (Male n=4, mean±SD): 0.0269±0.0137 mGy/MBq; Estimated dose, Spleen (Male n=4, mean±SD): 0.0340±0.0226 mGy/MBq; Estimated dose, Stomach wall (Male n=4, mean±SD): 0.0108±0.00294 mGy/MBq; Estimated dose, Testes (Male n=4, mean±SD): 0.0169±0.0202 mGy/MBq; Estimated dose, Thymus (Male n=4, mean±SD): 0.0245±0.0190 mGy/MBq; Estimated dose, Thyroid (Male n=4, mean±SD): 0.0178±0.0175 mGy/MBq; Estimated dose, Upper, lower intestine wall (Male n=4, mean±SD): 0.0142±0.00181 mGy/MBq; Estimated dose, Urinary bladder wall (Male n=4, mean±SD): 0.0180±0.00704 mGy/MBq
